Calls of active or inactive are those of the source. The calls are words filed in the database; no cut-off is given here.
How the values were obtained:
ACHN [1] = assay: Sensitization of TRAIL-induced apoptosis in human ACHN cells assessed as reduction in cell viability preincubated for 2 hrs followed by addition of TRAIL measured after 18 hrs by MTS assay; format: functional, cell-based
Procedure, shortened: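 ACHN cells were seeded at 5000/well and rested overnight at 37 °C, in RPMI with 5% FCS, glutamine, NEAA, pyruvate, HEPES and 2-mercaptoethanol. Compound pretreatment ran 2 h, then TRAIL was added to 50 ng/mL for 18 h at 37 °C. Viability was read by MTS (2 h, A490). IC50 values (cell number reduced 50%) came from dose-response curves; triplicates, at least 3 independent experiments, ± SD.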

ACHN [2] = assay: Reduction cFLIP level in human ACHN cells at 500 nM after 18 hrs by Western blot analysis; format: functional, cell-based
Procedure, shortened: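 ACHN cells (RPMI, 5% FBS) plated 1.5×10^6/well, grown overnight at 37 °C, then exposed to compound at 500 nM for 18 h. Lysed in RIPA with protease/phosphatase inhibitors and zVAD-FMK; 20 μg protein per lane immunoblotted with anti-FLIP (7F10); GAPDH as loading control.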

[3] = Glutathione reactivity in DMSO assessed as formation of MIchael adduct with GSH at pH 7.4 after 24 hrs in presence of NAC by HPLC method
Procedure, shortened: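 Withanolide (2.12 μM in DMSO, 0.5 mL) mixed with equal volume of 4.24 μM GSH or NAC solution at pH 7.4, 37 °C. Aliquots taken at 0, 0.5, 2, 4, 8, 24 h, stored −80 °C; unreacted withanolide quantified by C18 HPLC (H2O with 40 mM NH4OAc–MeOH gradient, UV 230 nm) using peak area.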

ACHN [4] = assay: Cytotoxicity in human ACHN cells assessed as reduce cell number after 48 hrs by MTS assay; format: cell-based
Procedure, shortened: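 ACHN cells exposed to compound for 48 h at 37 °C; viable cell number by MTS read-out. Triplicate determinations; IC50 (concentration reducing cell number by 50%) from 3 independent experiments, ± SD.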

SMILES	IC50 (ACHN [1])	other results
CC(=O)OC[C@]12CC[C@H]3[C@@H](C[C@@H]4O[C@@]45CC=CC(=O)[C@]35C)[C@]1(O)[C@@H](OC(C)=O)C[C@@]2(O)[C@@](C)(O)[C@H]1CC(C)=C(C)C(=O)O1	> 4000 nM	–
CC(=O)OC[C@]12CC[C@H]3[C@@H](C[C@H]4O[C@]45CC=CC(=O)[C@]35C)[C@]1(O)[C@@H](OC(C)=O)C[C@@]2(O)[C@@](C)(O)[C@H]1CC(C)=C(C)C(=O)O1	> 4000 nM	–
CC(=O)OC[C@]12CC[C@H]3[C@@H](CC=C4CC=CC(=O)[C@@]43C)[C@]1(O)CC[C@@]2(O)[C@@](C)(O)[C@H]1CC(C)=C(C)C(=O)O1	564 nM	–
CC1=C(C)C(=O)O[C@@H]([C@](C)(O)[C@]2(O)CC[C@@]3(O)[C@@H]4C[C@H]5O[C@]56CC=CC(=O)[C@]6(C)[C@H]4CC[C@]23CO)C1	1950 nM	–
COC(=O)O[C@H]1C=CC(=O)[C@]2(C)[C@H]3CC[C@]4(C)[C@](O)([C@@](C)(O)[C@H]5CC(C)=C(C)C(=O)O5)CC[C@@]4(O)[C@@H]3C[C@H]3O[C@]132	111 nM	Activity (ACHN [2]): Active; Activity [3]: Active; Activity (ACHN [4]): Toxic
CC1=C(C)C(=O)O[C@@H]([C@](C)(O)[C@]2(O)CC[C@@]3(O)[C@@H]4CC=C5C(=O)C=CC(=O)[C@]5(C)[C@H]4CC[C@]23C)C1	168 nM	–
CC(=O)OC[C@]12CC[C@H]3[C@@H](CC=C4C[C@@H](OS(=O)(=O)O)CC(=O)[C@@]43C)[C@]1(O)CC[C@@]2(O)[C@@](C)(O)[C@H]1CC(C)=C(C)C(=O)O1	> 4000 nM	–
CC(=O)OC[C@]12CC[C@H]3[C@@H](CC=C4CC=CC(=O)[C@@]43C)[C@]1(O)[C@@H](OC(C)=O)C[C@@]2(O)[C@@](C)(O)[C@H]1CC(C)=C(C)C(=O)O1	> 4000 nM	–
CC(=O)OCC1=C(C)C(=O)O[C@@H]([C@](C)(O)[C@]2(O)C[C@H](OC(C)=O)[C@@]3(O)[C@@H]4CC=C5CC=CC(=O)[C@]5(C)[C@H]4CC[C@@]32COC(C)=O)C1	> 4000 nM	–
CO[C@H]1CC(=O)[C@]2(C)[C@H]3CC[C@]4(COC(C)=O)[C@](O)([C@@](C)(O)[C@H]5CC(C)=C(C)C(=O)O5)CC[C@@]4(O)[C@@H]3C[C@H]3O[C@]32C1	> 4000 nM	–
CC(=O)OC[C@]12CC[C@H]3[C@@H](CC=C4CC=CC(=O)[C@@]43C)[C@]1(O)[C@@H](OC(C)=O)C[C@@]2(O)[C@@](C)(O)[C@H]1CC(C)=C(CO)C(=O)O1	> 4000 nM	–
CC(=O)OC[C@]12CC[C@H]3[C@@H](C[C@H]4O[C@]45CCCC(=O)[C@]35C)[C@]1(O)CC[C@@]2(O)[C@@](C)(O)[C@H]1CC(C)=C(C)C(=O)O1	> 4000 nM	–
CC(=O)OC[C@]12CC[C@H]3[C@@H](C[C@@H]4O[C@@]45CC=CC(=O)[C@]35C)[C@]1(O)CC[C@@]2(O)[C@@](C)(O)[C@H]1CC(C)=C(C)C(=O)O1	> 4000 nM	Activity [3]: inactive
CC1=C(C)C(=O)O[C@@H]([C@](C)(O)[C@]2(O)CC[C@@]3(O)[C@@H]4C[C@H]5O[C@]56C(=O)C=CC(=O)[C@]6(C)[C@H]4CC[C@]23C)C1	> 4000 nM	–
CC1=C(C)C(=O)O[C@@H]([C@](C)(O)[C@]2(O)CC[C@@]3(O)[C@@H]4CC=C5[C@H](O)C=CC(=O)[C@]5(C)[C@H]4CC[C@]23C)C1	284 nM	–
CC(=O)OC[C@]12CC[C@H]3[C@@H](C[C@H]4O[C@]45C[C@@H](N=[N+]=[N-])CC(=O)[C@]35C)[C@]1(O)CC[C@@]2(O)[C@@](C)(O)[C@H]1CC(C)=C(C)C(=O)O1	251 nM	–
CC(=O)OC[C@]12CC[C@H]3[C@@H](CC=C4CC=CC(=O)[C@@]43C)[C@]1(O)[C@@H](OC(C)=O)C[C@@]2(O)[C@@](C)(O)[C@H]1CC(CO[C@@H]2O[C@H](CO)[C@@H](O)[C@H](O)[C@H]2O)=C(C)C(=O)O1	> 4000 nM	–
CC(=O)O[C@@H]1C=CC(=O)[C@]2(C)[C@H]3CC[C@]4(C)[C@](O)([C@@](C)(O)[C@H]5CC(C)=C(C)C(=O)O5)CC[C@@]4(O)[C@@H]3C[C@H]3O[C@]132	90 nM	Activity [3]: Active; Activity (ACHN [4]): Toxic
CC1=C(C)C(=O)O[C@@H]([C@](C)(O)[C@]2(O)CC[C@@]3(O)[C@@H]4C[C@H]5O[C@]56[C@@H](O)[C@@H](N=[N+]=[N-])CC(=O)[C@]6(C)[C@H]4CC[C@]23C)C1	1800 nM	–
CC(=O)OC[C@]12CC[C@H]3[C@@H](CC=C4CC=CC(=O)[C@@]43C)[C@]1(O)[C@@H](O)C[C@@]2(O)[C@@](C)(O)[C@H]1CC(C)=C(C)C(=O)O1	> 4000 nM	–
CC(=O)OC[C@]12CC[C@H]3[C@@H](CC=C4CC=CC(=O)[C@@]43C)[C@]1(O)[C@@H](OC(C)=O)C[C@@]2(O)[C@@](C)(O)[C@H]1CC(C)=C(CO[C@@H]2O[C@H](CO)[C@@H](O)[C@H](O)[C@H]2O)C(=O)O1	> 4000 nM	–
CC1=C(C)C(=O)O[C@@H]([C@](C)(O)[C@]2(O)CC[C@@]3(O)[C@@H]4C[C@H]5O[C@]56CCCC(=O)[C@]6(C)[C@H]4CC[C@]23CO)C1	> 4000 nM	–
CC(=O)OC[C@]12CC[C@H]3[C@@H](CC=C4CC=CC(=O)[C@@]43C)[C@]1(O)[C@@H](OC(C)=O)C[C@@]2(O)[C@@](C)(O)[C@H]1CC(CO)=C(C)C(=O)O1	> 4000 nM	–
CC(=O)OC[C@]12CC[C@H]3[C@@H](C[C@H]4O[C@]45CC=CC(=O)[C@]35C)[C@]1(O)CC[C@@]2(O)[C@@](C)(O)[C@H]1C[C@]2(C)O[C@]2(C)C(=O)O1	1250 nM	–
CC(=O)OC[C@]12CC[C@H]3[C@@H](C[C@H]4O[C@]45C[C@@H](n4ccnc4)CC(=O)[C@]35C)[C@]1(O)CC[C@@]2(O)[C@@](C)(O)[C@H]1CC(C)=C(C)C(=O)O1	164 nM	–
CC1=C(C)C(=O)O[C@@H]([C@](C)(O)[C@]2(O)CC[C@@]3(O)[C@@H]4C[C@H]5O[C@]56[C@@H](O)C=CC(=O)[C@]6(C)[C@H]4CC[C@]23C)C1	563 nM	Activity [3]: Active; Activity (ACHN [4]): Toxic
CC(=O)OC[C@]12CC[C@H]3[C@@H](C[C@@H]4O[C@@]45CC=CC(=O)[C@]35C)[C@]1(O)[C@@H](O)C[C@@]2(O)[C@@](C)(O)[C@H]1CC(C)=C(C)C(=O)O1	1650 nM	–
CC1=C(C)C(=O)O[C@@H]([C@](C)(O)[C@]2(O)CC[C@@]3(O)[C@@H]4C[C@H]5O[C@]56[C@@H](OC(=O)n5ccnc5)C=CC(=O)[C@]6(C)[C@H]4CC[C@]23C)C1	233 nM	–
CC(=O)OC[C@]12CC[C@H]3[C@@H](CC=C4C[C@@H](OS(=O)(=O)O)CC(=O)[C@@]43C)[C@]1(O)[C@@H](OC(C)=O)C[C@@]2(O)[C@@](C)(O)[C@H]1CC(C)=C(C)C(=O)O1	> 4000 nM	–
CC(=O)OC[C@]12CC[C@H]3[C@@H](C[C@H]4O[C@]45CC=CC(=O)[C@]35C)[C@]1(O)[C@@H](O)C[C@@]2(O)[C@@](C)(O)[C@H]1CC(C)=C(C)C(=O)O1	> 4000 nM	–

From ChEMBL document CHEMBL4007460, “17β-Hydroxywithanolides as Sensitizers of Renal Carcinoma Cells to Tumor Necrosis Factor-α Related Apoptosis Inducing Ligand (TRAIL) Mediated Apoptosis: Structure-Activity Relationships” (J Med Chem, 2017)
